Paper PMC3858174 (Bioorganic & medicinal chemistry, 2013)
pKi: −log10 of the molar value. Blank lines part the entries; values can stand above or below the compound they belong to.

Experiments:
5-HT1AR [1] = details: 5-HT1AR-rich regions such as hippocampus, amygdala, cortex and cingulate regions; cited from earlier work
5HT7 = 5HT7 (Homo sapiens, UniProt P34969); test: NIMH-PDSP binding assay, 5HT7
Adrenergic α1A = molecular target: T1, Adrenergic α1A (Homo sapiens, UniProt P35348); test: NIMH-PDSP binding assay, Adrenergic α1A
T1 sequence (P35348 1-466): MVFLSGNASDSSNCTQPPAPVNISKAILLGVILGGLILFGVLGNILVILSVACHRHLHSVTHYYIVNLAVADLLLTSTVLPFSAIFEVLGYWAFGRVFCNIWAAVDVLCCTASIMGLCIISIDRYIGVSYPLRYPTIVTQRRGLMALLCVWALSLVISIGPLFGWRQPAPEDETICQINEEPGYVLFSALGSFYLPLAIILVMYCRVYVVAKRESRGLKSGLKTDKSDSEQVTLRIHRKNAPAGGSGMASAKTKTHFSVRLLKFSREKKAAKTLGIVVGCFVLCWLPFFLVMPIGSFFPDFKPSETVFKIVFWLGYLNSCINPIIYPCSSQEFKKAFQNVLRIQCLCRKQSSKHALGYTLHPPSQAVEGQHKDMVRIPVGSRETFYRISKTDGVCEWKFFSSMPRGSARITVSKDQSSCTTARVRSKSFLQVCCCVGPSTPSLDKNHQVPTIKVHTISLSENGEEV

Dopamine3 = Dopamine3 (Homo sapiens, UniProt P35462); test: NIMH-PDSP binding assay, Dopamine3
BZP Rat Brain Site = test: NIMH-PDSP binding assay, BZP Rat Brain Site; details: read-out: Ki BZP Rat Brain Site
Dopamine2 = Dopamine2 (Homo sapiens, UniProt P14416); test: NIMH-PDSP binding assay, Dopamine2
Stability of formulation = type: physicochemical; details: 10% ethanol-90% saline; analytical HPLC and radio-TLC
5-HT1AR [2] = test: PET imaging in anesthetized baboon; type: in vivo, baboon (Papio anubis)
Outline: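 Two fasted male baboons: ketamine 10 mg/kg im, then 1.5–2.0% isoflurane via endotracheal tube, core temperature held at 37 °C. Saline iv line and arterial line placed. 10 min transmission scan, then 111 ± 18 MBq radiotracer as iv bolus. 3-D emission data collected for 180 min. MRI-coregistered regions of interest, left and right averaged.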

[3] = logPo/w by shake flask method; type: physicochemical

Sequence of 5HT7 (P34969 whole entry, species assumed): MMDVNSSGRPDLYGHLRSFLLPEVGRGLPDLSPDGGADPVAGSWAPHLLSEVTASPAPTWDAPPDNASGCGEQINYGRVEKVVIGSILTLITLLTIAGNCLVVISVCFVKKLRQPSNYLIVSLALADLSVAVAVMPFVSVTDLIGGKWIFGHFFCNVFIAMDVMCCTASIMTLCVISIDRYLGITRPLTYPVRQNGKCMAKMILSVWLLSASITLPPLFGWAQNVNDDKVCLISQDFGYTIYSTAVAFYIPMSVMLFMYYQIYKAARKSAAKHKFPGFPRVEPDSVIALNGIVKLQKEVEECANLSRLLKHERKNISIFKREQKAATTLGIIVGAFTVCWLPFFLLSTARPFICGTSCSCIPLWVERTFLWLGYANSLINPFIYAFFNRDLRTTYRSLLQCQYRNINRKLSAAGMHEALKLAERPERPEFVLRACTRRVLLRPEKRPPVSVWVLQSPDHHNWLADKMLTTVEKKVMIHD
Sequence of Dopamine3 (P35462 whole entry): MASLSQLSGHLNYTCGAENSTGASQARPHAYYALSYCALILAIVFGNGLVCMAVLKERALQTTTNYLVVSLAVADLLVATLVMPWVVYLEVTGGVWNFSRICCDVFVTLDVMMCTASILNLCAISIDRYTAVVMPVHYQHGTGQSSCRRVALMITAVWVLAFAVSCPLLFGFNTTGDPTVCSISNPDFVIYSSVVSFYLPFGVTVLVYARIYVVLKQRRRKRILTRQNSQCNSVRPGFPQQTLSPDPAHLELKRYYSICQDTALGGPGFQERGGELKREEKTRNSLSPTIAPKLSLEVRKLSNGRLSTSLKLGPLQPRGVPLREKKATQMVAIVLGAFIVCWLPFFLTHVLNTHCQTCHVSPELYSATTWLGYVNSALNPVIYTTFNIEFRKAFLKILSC
Sequence of Dopamine2 (P14416 whole entry): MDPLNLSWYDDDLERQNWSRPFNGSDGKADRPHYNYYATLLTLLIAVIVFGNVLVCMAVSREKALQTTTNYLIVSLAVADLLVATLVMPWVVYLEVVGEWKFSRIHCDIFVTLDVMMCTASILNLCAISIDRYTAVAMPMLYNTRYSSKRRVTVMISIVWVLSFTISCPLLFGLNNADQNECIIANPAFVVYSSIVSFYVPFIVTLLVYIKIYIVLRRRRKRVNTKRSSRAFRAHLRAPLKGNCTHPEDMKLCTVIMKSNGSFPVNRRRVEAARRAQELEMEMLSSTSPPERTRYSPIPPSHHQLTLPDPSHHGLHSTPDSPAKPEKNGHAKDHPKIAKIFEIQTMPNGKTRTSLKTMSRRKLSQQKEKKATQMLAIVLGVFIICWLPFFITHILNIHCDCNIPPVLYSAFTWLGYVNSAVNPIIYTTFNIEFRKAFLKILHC

Compound: Cn1c(=O)cnn(CCCCN2CCN(c3ccccc3O[11CH3])CC2)c1=O [[^11C]CUMI-101]
lower BPF in comparison with [11C]WAY-100635 scans (5-HT1AR [1]): ~ 50%

selectivity to 5-HT1A over 5-HT7 (5HT7): 172 fold
Compound: Cn1c(=O)cnn(CCCCN2CCN(c3ccccc3OCCF)CC2)c1=O [FECUMI-101, 2-(4-(4-(2-(2-fluoroethoxy)phenyl)piperazin-1-yl)butyl)-4-methyl-1,2,4-triazine-3,5(2H,4H)-dione]

less affinity for α1A AR in comparison to 5-HT1AR (Adrenergic α1A): 45 fold
Ki Dopamine3 (Dopamine3): did not show any significant binding
pKi (BZP Rat Brain Site): < 5.00
Ki Dopamine2 (Dopamine2): did not show any significant binding
Compound: COc1ccccc1N1CCN(CCCCn2ncc(=O)n(C)c2=O)CC1 [CUMI-101]

Stability of radioproduct in formulation, no significant de[18F]fluorination (Stability of formulation): up to 4 h
BBB penetration (5-HT1AR [2]; anesthetized baboon, 111 ± 18 MBq i.v.): penetrates the BBB
in vivo radio[18F]defluorination (skull image) (5-HT1AR [2]; baboon PET): No skull image
logPo/w [3]: 1.2
Compound: Cn1c(=O)cnn(CCCCN2CCN(c3ccccc3OCC[18F])CC2)c1=O [[^18F]FECUMI-101, [18F]2-(4-(4-(2-(2-fluoroethoxy)phenyl)piperazin-1-yl)butyl)-4-methyl-1,2,4-triazine-3,5(2H,4H)-dione]
